The values below come from PMC6339461 (Bioorganic & medicinal chemistry letters, 2018).

Entries after “also recorded” stand apart in the source; their conditions may differ.

Data set [1] can be described thus: solubility in DMSO and buffer. Format: physicochemical. The settings on record: in both DMSO and buffer; compared with hit 7a.
Data set [2] is described as follows: parallel artificial membrane permeability assay. The conditions noted are these: for permeability, result in words: PAMPA. In kind it is in vitro ADME. On the technique in general: In PAMPA a lipid-coated filter parts donor from acceptor wells.
The subject of a further data set is HepG2. The data set can be described thus: cytotoxicity in HepG2 cells. Format: cell-based. The settings on record: concentrations up to 100 μM.
For a further data set, the system named is HeLa. Put plainly: cytotoxicity in HeLa cells. The conditions noted are these: concentrations up to 100 μM. Format: cell-based.
A further data set has as its target T1, TDP2 (Danio rerio, UniProt Q5XJA0).
T1 sequence (Q5XJA0 121-369): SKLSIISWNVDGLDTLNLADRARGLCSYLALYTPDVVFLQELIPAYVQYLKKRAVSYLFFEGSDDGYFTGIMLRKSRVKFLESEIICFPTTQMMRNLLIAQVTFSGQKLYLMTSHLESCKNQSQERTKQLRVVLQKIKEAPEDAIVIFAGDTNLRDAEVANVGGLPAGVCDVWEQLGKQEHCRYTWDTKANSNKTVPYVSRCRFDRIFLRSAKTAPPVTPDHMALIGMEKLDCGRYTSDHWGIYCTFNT
Put plainly: fluorescence-based biochemical assay measuring the catalytic activity of TDP2. The method, boiled down:
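TDP2 catalytic activity measured with a fluorescence read-out. IC50 values are the mean of three independent experiments, each run in triplicate.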

Turning to `O=C(Nc1nc2cc(-c3ccccc3)ccn2n1)c1cccc([N+](=O)[O-])c1` [Compound 17a], in data set [1], the “solubility profile, result in words” value was “better solubility profile”.

On to `O=C(Nc1nc2cc(-c3ccccc3)ccn2n1)c1cccc(Cl)c1` [Compound 17e], for which the “permeability, result in words” value in data set [2] is reported as “borderline Pe value; also recorded: good cellular permeability”. Further, in data set [2] (relative to 1), the “Pe value, times higher than that of 1” value is “about 10 times”. Further, the “permeability in PAMPA, fold higher than the hit compound” value in data set [2] (relative to hit compound) amounted to 6 fold. For the same compound, the “cytotoxicity in HepG2, result in words” value in the data set on HepG2 is recorded as “no cytotoxicity”. Further, the “cytotoxicity in HeLa, result in words” value in the data set with HeLa is listed as “no cytotoxicity”.

For the compound `O=C(Nc1nc2cc(-c3ccccc3)ccn2n1)c1ccc(F)cc1Cl` [Compound 17o], at TDP2, the “TDP2 inhibition, result in words” value was “further reduced activity”.

Turning to `O=C(Nc1nc2cc(-c3cccnc3)ccn2n1)c1cccc(Cl)c1` [Compound 17z], in data set [2], the “permeability, result in words” value is “good cellular permeability; also recorded: excellent cell permeability”. The “fold increase in permeability versus 17e” value in data set [2] (relative to 17e) stood at 7 fold. For the same compound, the “cytotoxicity in HepG2, result in words” value in the data set with HepG2 is given as “no cytotoxicity”. The “cytotoxicity in HeLa, result in words” value with HeLa is listed as “no cytotoxicity”.
